Measured values published in ChEMBL document CHEMBL4616681, “Discovery of 3-Pyridyl Isoindolin-1-one Derivatives as Potent, Selective, and Orally Active Aldosterone Synthase (CYP11B2) Inhibitors” (J Med Chem, 2020).

How the values were obtained:
[1] = target: T1, Cytochrome P450 11B2, mitochondrial (Homo sapiens, UniProt P19099); assay: Inhibition of human CYP11B2 expressed in human renal leiomyoblastoma cells harboring FDXR/FDX using 1-deoxycorticosterone as substrate by HTRF assay; assay type: cell-based
T1 sequence (P19099 whole entry): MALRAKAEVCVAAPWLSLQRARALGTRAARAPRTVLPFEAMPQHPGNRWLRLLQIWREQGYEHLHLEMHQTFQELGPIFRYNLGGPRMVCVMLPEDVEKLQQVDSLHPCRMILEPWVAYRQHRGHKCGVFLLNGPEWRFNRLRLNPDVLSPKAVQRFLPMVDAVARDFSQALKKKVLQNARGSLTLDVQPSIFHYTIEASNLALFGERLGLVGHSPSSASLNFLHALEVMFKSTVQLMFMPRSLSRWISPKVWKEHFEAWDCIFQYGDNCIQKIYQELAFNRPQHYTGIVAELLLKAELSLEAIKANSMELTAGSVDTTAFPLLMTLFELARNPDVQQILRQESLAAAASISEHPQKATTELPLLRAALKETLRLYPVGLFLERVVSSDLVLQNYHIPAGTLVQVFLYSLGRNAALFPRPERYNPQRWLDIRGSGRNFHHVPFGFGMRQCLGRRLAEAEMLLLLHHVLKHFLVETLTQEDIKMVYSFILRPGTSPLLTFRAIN
Summary of the method: (§1)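 Cells with endogenous FDXR/FDX and no detectable CYP11B activity, stably transfected (CMV promoter, neomycin selection, G-418 400 µg/mL) with CYP11B1 or CYP11B2 of the named species. Assayed in DMEM/F12 with 2.5% charcoal-treated FCS. Substrate 1 µM 11-deoxycorticosterone (B2) or 11-deoxycortisol (B1), 16 hr. Aldosterone or cortisol in supernatant measured by HTRF. IC50 from 4-parameter MMF fit; selectivity factor is the B1/B2 IC50 ratio.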

[2] = target: T2, Cytochrome P450 11B1, mitochondrial (Homo sapiens, UniProt P15538); assay: Inhibition of human CYP11B1 expressed in human renal leiomyoblastoma cells harboring FDXR/FDX using 1-deoxycortisol as substrate by HTRF assay; assay type: ADME, cell-based; summary of the method: as §1
T2 sequence (P15538 whole entry): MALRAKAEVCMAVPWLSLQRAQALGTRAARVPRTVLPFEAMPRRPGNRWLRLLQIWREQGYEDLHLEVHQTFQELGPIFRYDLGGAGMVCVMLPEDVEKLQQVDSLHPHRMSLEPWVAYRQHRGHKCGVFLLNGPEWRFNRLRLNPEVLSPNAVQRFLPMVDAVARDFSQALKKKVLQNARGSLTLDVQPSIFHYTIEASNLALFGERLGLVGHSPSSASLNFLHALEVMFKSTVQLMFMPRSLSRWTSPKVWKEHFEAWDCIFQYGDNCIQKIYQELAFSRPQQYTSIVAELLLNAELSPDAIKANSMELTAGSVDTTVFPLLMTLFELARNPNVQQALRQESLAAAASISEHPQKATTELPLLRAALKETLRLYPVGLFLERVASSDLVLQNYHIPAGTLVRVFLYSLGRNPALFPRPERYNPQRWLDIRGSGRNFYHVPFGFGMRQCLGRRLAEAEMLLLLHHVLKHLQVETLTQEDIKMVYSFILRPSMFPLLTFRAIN

[3] = Selectivity ratio of IC50 for human CYP11B1 expressed in human renal leiomyoblastoma cells harboring FDXR/FDX to IC50 for human CYP11B2 expressed in human renal leiomyoblastoma cells harboring FDXR/FDX; assay type: cell-based; summary of the method: as §1
[4] = Intrinsic clearance in human liver microsomes preincubated for 10 mins followed by NADPH regenerating system addition and measured up to 30 mins by LC/MS-MS analysis; assay type: ADME, Microsome; conditions: read-out: CLH
Summary of the method: (§2)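 Liver microsomes at 0.5 mg protein/mL in 100 mM potassium phosphate, pH 7.4. Compound preincubated 10 min at 37 °C. Intrinsic clearance scaled using the well-stirred liver model.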

[5] = Intrinsic clearance in mouse liver microsomes preincubated for 10 mins followed by NADPH regenerating system addition and measured up to 30 mins by LC/MS-MS analysis; assay type: ADME, Microsome; summary of the method: as §2
[6] = Inhibition of cynomolgus monkey CYP11B2 expressed in human G401 cells using 1-deoxycorticosterone as substrate by HTRF assay; assay type: cell-based, Macaca fascicularis; conditions: g-401; summary of the method: as §1
[7] = Selectivity ratio of IC50 for cynomolgus monkey CYP11B1 expressed in human G401 cells to IC50 for cynomolgus monkey CYP11B2 expressed in human G401 cells; assay type: cell-based; summary of the method: as §1
[8] = Intrinsic clearance in rat liver microsomes preincubated for 10 mins followed by NADPH regenerating system addition and measured up to 30 mins by LC/MS-MS analysis; assay type: ADME, Microsome; summary of the method: as §2

| SMILES | IC50 [1] [nM] | IC50 [2] [nM] | Ratio IC50 [3] | predicted hepatic clearance [4] [mL/min/kg] | predicted hepatic clearance (CLH) [5] [mL/min/kg] | IC50 [6] [nM] | Ratio IC50 [7] | predicted hepatic clearance (CLH) [8] [mL/min/kg] |
| --- | --- | --- | --- | --- | --- | --- | --- | --- |
| Cc1cc(Cl)ccc1C(=O)N(C)c1cccnc1 | > 3000 | > 3000 |  |  |  |  |  |  |
| CC(=O)N[C@@H]1CCCc2c1cncc2N1Cc2cc(Cl)ccc2C1=O | 44 | 2330 | 53 | < 3.5 | < 20.2 |  |  |  |
| O=C1c2cc(F)c(Cl)cc2CCN1c1cccnc1 | 104 | 3540 | 34 | < 3.5 | 30.9 |  |  |  |
| CCS(=O)(=O)N[C@@H]1CCCc2c1cncc2N1Cc2cc(Cl)ccc2C1=O | 40 | 1790 | 45 | < 3.5 | 27 |  |  |  |
| Cc1ccc(C(=O)Nc2cccnc2)cc1 | > 3000 | > 3000 |  |  |  |  |  |  |
| CC(=O)N1CCC(Oc2cncc(N3C(=O)c4ccc(Cl)cc4C3(C)C)c2)CC1 | 4 |  | 61 |  |  | 2 | 225 |  |
| CC(=O)N1CC2(C1)CN(c1cncc(N3C(=O)c4ccc(Cl)cc4C3(C)C)c1)C2 | 23 |  | 640 |  |  |  |  | 3.71 |
| CC(=O)N[C@@H]1CCCc2c1cncc2N1C(=O)c2ccc(Cl)cc2[C@@H]1C | 4 | 81 | 20 | < 3.5 | < 20.2 |  |  |  |
| CN(C(=O)c1ccc(C#N)cc1)c1cccnc1 | > 3000 | > 3000 |  |  |  |  |  |  |
| O=C1c2ccccc2CN1c1cccnc1 | 1120 | > 3000 | > 3 |  |  |  |  |  |
| CS(=O)(=O)N[C@@H]1CCCc2c1cncc2N1Cc2cc(Cl)ccc2C1=O | 998 | 9350 | 9 | < 3.5 | < 20.2 |  |  |  |
| C[C@@H](NS(C)(=O)=O)c1cncc(N2C(=O)c3ccc(Cl)cc3C2(C)C)c1 | 8 |  | 71 |  |  | 4 | 93 |  |
| CC(=O)N1CC[C@H](Oc2cncc(N3C(=O)c4ccc(Cl)cc4C3(C)C)c2)C1 | 7 |  | 81 |  |  | 5 | 193 |  |
| CCC(=O)N[C@@H]1CCCc2c1cncc2N1C(=O)c2ccc(Cl)cc2[C@H]1C | 66 | 9410 | 143 | < 3.5 | 45.6 |  |  |  |
| CCC(=O)N[C@@H]1CCCc2c1cncc2N1C(=O)c2ccc(Cl)cc2[C@@H]1CC | 12 | 345 | 29 | < 3.5 | < 20.2 |  |  |  |
| CC1c2cc(Cl)ccc2C(=O)N1c1cccnc1 (stereo not given) | 123 | 1250 | 10 | 12.2 | 66.5 |  |  |  |
| Cc1cc(Cl)ccc1C(=O)Nc1cccnc1 | 277 | > 3000 | > 11 |  |  |  |  |  |
| O=C1c2ccc(Cl)cc2C(Cc2ccccc2)N1c1cccnc1 (stereo not given) | 1070 | 214 | 0.2 |  |  |  |  |  |
| CCC(=O)N[C@@H]1CCCc2c1cncc2N1C(=O)c2ccc(Cl)cc2[C@H]1CC | 90 | 10200 | 114 | < 3.5 | 44.9 |  |  |  |
| CC1(C)c2cc(Cl)ccc2C(=O)N1c1cccnc1 | 108 | 4280 | 40 | < 3.5 | 25 |  |  |  |
| Cc1ccncc1C(=O)N1CC2(C1)CN(c1cncc(N3C(=O)c4ccc(Cl)cc4C3(C)C)c1)C2 | 14 |  | 1870 |  |  |  |  |  |
| O=C(Nc1cccnc1)c1ccc(Cl)cc1F | 297 | > 3000 | > 10 |  |  |  |  |  |

| SMILES | IC50 [1] [nM] | IC50 [2] [nM] | Ratio IC50 [3] | predicted hepatic clearance [4] [mL/min/kg] | predicted hepatic clearance (CLH) [5] [mL/min/kg] | IC50 [6] [nM] | Ratio IC50 [7] | predicted hepatic clearance (CLH) [8] [mL/min/kg] |
| --- | --- | --- | --- | --- | --- | --- | --- | --- |
| O=C1c2ccc(Cl)cc2C(C2CC2)N1c1cccnc1 (stereo not given) | 161 | 32500 | 202 | 9.4 |  |  |  |  |
| CC(=O)N1CC[C@@H](Oc2cncc(N3C(=O)c4ccc(Cl)cc4C3(C)C)c2)C1 | 11 |  | 113 |  |  | 7 | 643 |  |
| O=C1c2ccc(Cl)cc2C2(CC2)N1c1cccnc1 | 120 | 4450 | 37 | 3.5 |  |  |  |  |
| CC(=O)N[C@@H]1CCCc2c1cncc2N1C(=O)c2ccc(Cl)cc2[C@@H]1C1CC1 | 354 | > 30000 | > 85 |  |  |  |  |  |
| CC1(C)c2cc(Cl)ccc2C(=O)N1c1cncc(CNS(C)(=O)=O)c1 | 33 |  | 49 |  |  | 10 | 179 |  |
| CC(=O)N[C@@H]1CCCc2c1cncc2N1C(=O)c2ccc(Cl)cc2[C@H]1C | 130 | 5140 | 40 | < 3.5 | 43.5 |  |  |  |
| CN(C(=O)c1ccc(Cl)cc1F)c1cccnc1 | > 3000 | > 3000 |  |  |  |  |  |  |
| Cc1cccnc1C(=O)NCc1cncc(N2C(=O)c3ccc(Cl)cc3C2(C)C)c1 | 9 |  | 89 |  |  |  | 191 |  |
| CC(=O)N1CCC(c2cncc(N3C(=O)c4ccc(Cl)cc4C3(C)C)c2)CC1 | 5 |  | 77 |  |  | 2 | 466 |  |
| CC[C@@H]1c2cc(Cl)ccc2C(=O)N1c1cncc2c1CCC[C@H]2NC(C)=O | 7 | 334 | 48 | < 3.5 | < 20.2 |  |  |  |
| CCS(=O)(=O)NCc1cncc(N2C(=O)c3ccc(Cl)cc3C2(C)C)c1 | 92 |  | 31 |  |  |  |  |  |
| CC[C@H]1c2cc(Cl)ccc2C(=O)N1c1cncc2c1CCC[C@H]2NC(C)=O | 97 | 3630 | 37 | < 3.5 | < 20.2 |  |  |  |
| CCC(=O)NCc1cncc(N2C(=O)c3ccc(Cl)cc3C2(C)C)c1 | 282 |  | 28 |  |  |  |  |  |
| O=C(Nc1cccnc1)c1ccc(Cl)cc1 | 420 | > 3000 | > 7 |  |  |  |  |  |
| N#Cc1ccc(C(=O)Nc2cccnc2)cc1 | 454 | > 3000 | > 7 |  |  |  |  |  |
| CCC(=O)N[C@@H]1CCCc2c1cncc2N1CCc2cc(Cl)ccc2C1=O | 119 | 3330 |  | < 3.5 |  |  |  | < 20.2 |
| O=C(Nc1cccnc1)c1ccccc1Cl | 967 | > 3000 | > 3 |  |  |  |  |  |
| CC(=O)N[C@@H]1CCCc2c1cncc2N1C(=O)c2ccc(Cl)cc2[C@H]1C1CC1 | 100 | 22800 | 228 |  |  |  |  |  |
| CC(=O)N[C@H]1CCCc2c1cncc2N1Cc2cc(Cl)ccc2C1=O | 5140 | 39600 | 8 |  |  |  |  |  |
| CCC1c2cc(Cl)ccc2C(=O)N1c1cccnc1 (stereo not given) | 121 | 3340 | 28 | 6.6 | 65.9 |  |  |  |
| CC(=O)NCc1cncc(N2C(=O)c3ccc(Cl)cc3C2(C)C)c1 | 59 |  | 47 |  |  | 14 | 333 |  |
| CCC(=O)N[C@@H]1CCCc2c1cncc2N1C(=O)c2ccc(Cl)cc2[C@@H]1C | 6 | 414 | 69 | < 3.5 | < 20.2 |  |  |  |
